The results in this text go back to ChEMBL document CHEMBL4049434, “Radiolabeled Dibenzodiazepinone-Type Antagonists Give Evidence of Dualsteric Binding at the M2 Muscarinic Acetylcholine Receptor” (J Med Chem, 2017).

The source made the active and inactive calls. The rule behind the calls is not given here.

Test [1] has as its target T1, Muscarinic acetylcholine receptor M2 (Homo sapiens, UniProt P08172).
T1 sequence (P08172 whole entry): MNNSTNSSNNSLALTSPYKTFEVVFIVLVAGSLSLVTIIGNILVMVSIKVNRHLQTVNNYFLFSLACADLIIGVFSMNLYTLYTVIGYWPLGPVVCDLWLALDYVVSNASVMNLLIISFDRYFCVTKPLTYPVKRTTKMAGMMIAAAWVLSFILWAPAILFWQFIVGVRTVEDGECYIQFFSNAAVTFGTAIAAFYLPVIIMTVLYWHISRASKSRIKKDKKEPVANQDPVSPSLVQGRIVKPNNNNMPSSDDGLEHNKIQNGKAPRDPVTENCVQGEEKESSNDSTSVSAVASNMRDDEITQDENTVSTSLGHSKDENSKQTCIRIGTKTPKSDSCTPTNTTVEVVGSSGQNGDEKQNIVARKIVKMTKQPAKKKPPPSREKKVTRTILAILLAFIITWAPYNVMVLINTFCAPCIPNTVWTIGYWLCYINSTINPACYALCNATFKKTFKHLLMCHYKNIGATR
The test is described as follows: Displacement of [3H]NMS from human muscarinic acetylcholine receptor M2 expressed in CHOK9 cells after 3 hrs by liquid scintillation counting assay. The class given is cell-based. To be noted: read-out: Ki. A general note: Displacement assays read how much labelled ligand stays bound in the presence of the test substance.

In test [2] the target is T1, Muscarinic acetylcholine receptor M2. Briefly: Binding affinity to human muscarinic acetylcholine receptor M2 expressed in live adherent CHOK9 cells after 2 hrs by liquid scintillation counting assay. In kind it is cell-based. Put shortly: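 Live adherent CHO-hM2 cells in L15 medium with 1% BSA, 23 ± 1 °C, 2 h incubation. Competition at 2 nM radioligand; additional 4, 8, 15 and 30 nM in W84 experiments. […] Saturation data fitted one-site; competition by four-parameter logistic fits; at least three experiments in triplicate.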

For test [3] the target is unchanged. The test is described as follows: Ratio of binding affinity to human muscarinic acetylcholine receptor M2 expressed in CHOK9 cells assessed as dissociation rate constant to binding affinity to human muscarinic acetylcholine receptor M2 expressed in CHOK9 cells assessed as association rate constant. In kind it is cell-based.
For test [4] the target is unchanged. Briefly: Binding affinity to human muscarinic acetylcholine receptor M2 expressed in live adherent CHOK9 cells assessed as saturation binding after 2 hrs by liquid scintillation counting assay.
Test [5] has the same target. Briefly: Displacement of [3H]UNSW-MK259 from human muscarinic acetylcholine receptor M2 expressed in CHOK9 cells after 3 hrs by liquid scintillation counting assay. In kind it is cell-based.
For test [6] the target is unchanged. Briefly: Displacement of [3H]UR-AP060 from human muscarinic acetylcholine receptor M2 expressed in CHOK9 cell homogenate after 3 hrs by liquid scintillation counting assay.
Test [7] has the same target. The test is described as follows: Displacement of [3H]NMS from human muscarinic acetylcholine receptor M2. The gist of the method: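 Competition binding at intact adherent CHO-K9 cells stably expressing human M2R. Cells were incubated with [3H]NMS 0.2 nM (final) and competitor for 3 h at 23 ± 1 °C in Leibovitz L-15 medium with 1% BSA. […] Curves were fitted by four-parameter logistic fits. Replicates: 3 to 9 independent experiments, each in triplicate.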

For test [8], the target named is T2, Muscarinic acetylcholine receptor M2 (Homo sapiens) (UniProt P08172).
T2 sequence (whole entry): T1 sequence (P08172 whole entry)

In test [9] the target is Muscarinic acetylcholine receptor M2 (Homo sapiens) (UniProt P08172). Briefly: Displacement of [3H]NMS from human muscarinic acetylcholine receptor M2 expressed in CHOK9 cells at <100 uM after 3 hrs by liquid scintillation counting assay.
Test [10] shares this target. The test is described as follows: Displacement of [3H]UNSW-MK259 from human muscarinic acetylcholine receptor M2 expressed in CHOK9 cells at <100 uM after 3 hrs by liquid scintillation counting assay.

Broadly, the Ki is a dissociation constant, usually derived from enzyme kinetics or from competition with a known ligand. Usually Kd stands for the concentration at which binding is half-saturated. For `[3H]CC([3H])C(=O)NCCNC(=O)CCc1cn(CCCCC2CCN(CC(=O)N3c4ccccc4NC(=O)c4ccccc43)CC2)cn1` (stereo not given), the Ki in [1] was 0.76 nM. The Kd in test [2] was found to be 0.87 nM; in test [3] it was 0.7 nM; in [4] it was 0.87 nM.

As to `O=C1CCCN1CC#CCN1CCCC1` [OXOTREMORINE], the inhibition constant (Ki) is 148 nM in test [5], 10000 nM in test [6] and 251 to 10000 nM in test [7].

As a reminder, the pKb is −log10 of the Kb, conventionally taken in molar units. Regarding `Cc1c(Cl)c(OCC(=O)N2CCN(C)CC2)nc2sc(C(=O)NC3CC3)c(N)c12`, in test [8], the pKb was 5.77.

Regarding `CCC(=O)NCCNC(=O)CCc1c[nH]cn1`, the inhibition result in [9] and in test [10] was “inactive” in each case.
